Reference: paper PMC10664564 (Chemical Science, 2023)
Each block holds one compound with its values, some of them ahead of it.

Assays:
[1] = molecular target: T1, SQS (Homo sapiens, UniProt P37268); test: Western blot of SQS protein levels in HeLa cells; type: cell-based; conditions: 18 h, 10 μM
T1 sequence (P37268 1-417): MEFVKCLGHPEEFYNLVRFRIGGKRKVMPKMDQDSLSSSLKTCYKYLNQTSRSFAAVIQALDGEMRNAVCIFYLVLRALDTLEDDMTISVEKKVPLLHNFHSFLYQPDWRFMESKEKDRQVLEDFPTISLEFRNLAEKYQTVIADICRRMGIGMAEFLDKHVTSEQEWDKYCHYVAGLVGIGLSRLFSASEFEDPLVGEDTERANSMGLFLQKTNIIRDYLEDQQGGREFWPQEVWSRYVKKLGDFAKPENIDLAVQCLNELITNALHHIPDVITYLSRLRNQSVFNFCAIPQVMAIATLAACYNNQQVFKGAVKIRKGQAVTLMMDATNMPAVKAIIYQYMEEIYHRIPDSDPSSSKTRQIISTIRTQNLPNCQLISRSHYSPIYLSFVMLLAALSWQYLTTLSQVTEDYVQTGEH
How it was run: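 HeLa cells were exposed to test compound, usually for 18 h, and SQS was detected by western blot (n = 2–4). DC50 and Dmax came from an 18 h dose–response (n = 4, mean ± SEM). A time course used 10 μM. Inhibitor arms were pre-incubated 2 h with MG132 (20 μM), chloroquine (20 μM) or MLN4924 (5 μM). A turnover arm used cycloheximide at 100 μg mL−1.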

[2] = phase II and III clinical trials, development stopped; cited from earlier work
[3] = molecular target: T2, Recombinant SQS (31-370) (Homo sapiens, UniProt P37268); test: In vitro SQS activity assay; type: biochemical; conditions: compound at 1 μM, positive control
T2 sequence (P37268 31-370): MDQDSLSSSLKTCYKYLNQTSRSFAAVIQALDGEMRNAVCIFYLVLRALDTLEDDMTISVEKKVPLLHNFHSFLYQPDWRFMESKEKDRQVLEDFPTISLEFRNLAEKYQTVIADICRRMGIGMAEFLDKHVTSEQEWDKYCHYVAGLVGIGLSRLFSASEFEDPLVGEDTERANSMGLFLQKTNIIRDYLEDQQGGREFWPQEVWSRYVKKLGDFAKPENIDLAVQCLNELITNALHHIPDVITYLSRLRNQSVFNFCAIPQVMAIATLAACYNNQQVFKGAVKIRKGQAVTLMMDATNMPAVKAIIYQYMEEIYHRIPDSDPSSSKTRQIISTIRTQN

[4] = tested on: HeLa cells; test: Cell viability assay ± MBCD; type: cell-based, human; conditions: 72 h
How it was run: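 HeLa cells grown 72 h in FBS-containing medium with methyl β-cyclodextrin at 3 mM (a concentration set as non-toxic for HeLa), treated with a range of test compound concentrations; viability read; n = 3, mean ± SD of one biological replicate shown.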

SQS levels, tool compound alone [1]: marked accumulation of SQS
SMILES: CCNCCN(CC)c1nc(Nc2ccc3ncoc3c2)nc(N[C@@H](C)C2CCCCC2)n1 [LS-102]

SMILES: COc1cccc([C@H]2O[C@H](CC(=O)N3CCC(CC(=O)O)CC3)C(=O)N(CC(C)(C)COC(C)=O)c3ccc(Cl)cc32)c1OC [TAK-475, lapaquistat acetate]
clinical safety finding [2]: hepatotoxicity accompanied by elevated bilirubin levels

inhibition of SQS activity [3]: completety inhibited the reaction
SMILES: C=C(CC[C@]12O[C@H](C(=O)O)[C@@](O)(C(=O)O)[C@](C(=O)O)(O1)[C@H](OC(=O)/C=C/[C@@H](C)C[C@@H](C)CC)[C@H]2O)[C@@H](OC(C)=O)[C@H](C)Cc1ccccc1 [ZAA, zaragozic acid A]
cell viability under cholesterol depletion ([4]; MBCD 3 mM, 5 and 10 μM): completely abolish cell viability
cell viability ([4]; standard conditions (DMEM 10% FBS)): neither ZAA nor KY02111 adversely affected cell viability
